Assay [1] deals with Human immunodeficiency virus type 1 reverse transcriptase (Human immunodeficiency virus 1) (UniProt Q72547). Particulars: 2.8 uM.
For assay [2] the target is unchanged. Particulars: 350 uM.
For assay [3] the target is unchanged. Particulars: 350 uM. This is another data set of the same source.
Assay [4] shares this target. Particulars: 14 uM.
The target is the same in assay [5]. The assay can be described thus: Compound tested for % inhibition of cell-free HIV-1 Reverse Transcriptase at a concentration of 3.9 uM. The essentials:
(§1)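 HIV-1 RT came from disrupted, partially purified, concentrated virions. Reaction ran 30 min at 37 °C in 50 mM Tris-HCl pH 8.4 with 2 mM DTT, 100 mM KCl, 10 mM MgCl2, 0.1% Triton X-100, [methyl-3H]dTTP (1 µCi, 30 Ci/mmol), poly(rA)·oligo(dT) template and compound. It was stopped with 5% TCA, and precipitate was filter-collected and scintillation-counted. Variation was at most 10%.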

The subject of assay [6] is MT4. The experiment in a line: Compound tested for its inhibition of HIV-1 induced cytopathogenicity in MT-4 cells. It is filed as functional. Particulars: Homo sapiens, read-out: ED50 (the source's name). The essentials:
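MT-4 cells infected with HIV-1 (HTLV-III_B) at MOI 0.02 and incubated 4 days with a range of compound concentrations. Viable cells were counted by MTT. ED50 is the 50% antiviral dose from inhibition of virus-induced cytopathogenicity, given as the mean of two separate experiments.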

Assay [7] relates to MT4. The experiment in a line: Compound was evaluated for inhibitory effect against MT-4 cells of HIV-2 at a concentration of 0.8(0.8) ug/mL (uM). Format: functional, Homo sapiens. The essentials: (§2)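 HIV-2 (ROD strain) infected MT-4 cells at multiplicity of infection 0.02, incubated with a range of compound concentrations for 4 days. Viable cells counted by MTT method. Per-concentration inhibition of virus-induced cytopathogenicity; values are means of two separate experiments.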

The target of assay [8] is Human immunodeficiency virus type 1 reverse transcriptase (Human immunodeficiency virus 1) (UniProt Q72547). The assay can be described thus: Inhibitory dose at a concentration 490 uM cell-free HIV-1 Reverse Transcriptase. A digest of the protocol:
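HIV-1 RT from disrupted, partially purified and concentrated virions. 37 °C for 30 min in 50 mM Tris-HCl pH 8.4, 2 mM DTT, 100 mM KCl, 10 mM MgCl₂, 0.1% Triton X-100, 1 µCi [methyl-³H]dTTP, 0.01 unit poly(rA)·oligo(dT). Stopped with 5% TCA; precipitate collected on glass-fiber filters and counted by scintillation. Means of two experiments; variation ≤10%.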

Assay [9] deals with MT4. The experiment in a line: Compound tested for its ability to reduce viability of mock-infected MT-4 cells. Format: functional. Particulars: Homo sapiens, read-out: CD50 (the source's name). A digest of the protocol:
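Mock-infected MT-4 cells were incubated 4 days with a range of compound concentrations, and viability was read by MTT. CD50 is the 50% cytotoxic dose from reduced viability, given as the mean of two separate experiments.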

Assay [10] relates to MT4. The assay can be described thus: Cell viability at a concentration of 0.8(0.8) ug/mL (uM). It is filed as functional, Homo sapiens.
Assay [11] relates to MT4. The experiment in a line: Compound was evaluated for inhibitory effect against MT-4 cells of HIV-2 at a concentration of 20(19.6) ug/mL (uM). Format: functional, Homo sapiens. The essentials:
as §2

Assay [12] deals with Human immunodeficiency virus type 1 reverse transcriptase (Human immunodeficiency virus 1) (UniProt Q72547). The assay can be described thus: Compound tested for % inhibition of cell-free HIV-1 Reverse Transcriptase at a concentration of 19.6 uM. The essentials: as §1
Another assay relates to MOLT-4 (Homo sapiens). The assay can be described thus: Compound tested for % inhibition of giant cell formation at a concentration of 98 uM.
Assay [13] concerns MT4. The experiment in a line: Cell viability at a concentration of 4(3.9) ug/mL (uM). It is filed as functional, Homo sapiens.
The subject of assay [14] is MT4. The experiment in a line: Compound was evaluated for inhibitory effect against MT-4 cells of HIV-1 at a concentration of 20(19.6) ug/mL (uM). Format: functional, Homo sapiens. A digest of the protocol: (§3)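 HIV-1 (HTLV-III_B) infected MT-4 cells at multiplicity of infection 0.02, incubated with a range of compound concentrations for 4 days. Viable cells counted by MTT method. Per-concentration inhibition of virus-induced cytopathogenicity; values are means of two separate experiments.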

The test system of assay [15] is MT4. The experiment in a line: Compound was evaluated for inhibitory effect against MT-4 cells of HIV-1 at a concentration of 4(3.9) ug/mL (uM). It is filed as functional, Homo sapiens. A digest of the protocol: as §3
The subject of assay [16] is MT4. The assay can be described thus: Cell viability at a concentration of 100(98) ug/mL (uM). Format: functional, Homo sapiens.
Assay [17] deals with Human immunodeficiency virus 1. The assay can be described thus: Compound tested for % inhibition of giant cell formation at a concentration of 98 uM.
For assay [18], the system named is MT4. The experiment in a line: Compound was evaluated for inhibitory effect against MT-4 cells of HIV-2 at a concentration of 4(3.9) ug/mL (uM). It is filed as functional, Homo sapiens. A digest of the protocol:
as §2

Assay [19] concerns MT4. The assay can be described thus: Compound was evaluated for inhibitory effect against MT-4 cells of HIV-1 at a concentration of 100(98) ug/mL (uM). Format: functional, Homo sapiens. A digest of the protocol: as §3
The test system of assay [20] is MT4. The assay can be described thus: Compound was evaluated for inhibitory effect against MT-4 cells of HIV-1 at a concentration of 0.8(0.8) ug/mL (uM). It is filed as functional, Homo sapiens. The essentials:
as §3

In assay [21] the test system is MT4. The experiment in a line: Compound was evaluated for inhibitory effect against MT-4 cells of HIV-2 at a concentration of 100(98) ug/mL (uM). It is filed as functional, Homo sapiens. The essentials: as §2
The target in assay [22] is Human immunodeficiency virus type 1 reverse transcriptase (Human immunodeficiency virus 1) (UniProt Q72547). The experiment in a line: Compound tested for % inhibition of cell-free HIV-1 Reverse Transcriptase at a concentration of 490 uM. A digest of the protocol: as §1
For assay [23], the system named is MT4. The experiment in a line: Cell viability at a concentration of 20(19.6) ug/mL (uM). Format: functional, Homo sapiens.
The test system of assay [24] is MT4. The assay can be described thus: Compound tested for its inhibition of HIV-2 induced cytopathogenicity in MT-4 cells. Format: functional. Particulars: Homo sapiens, read-out: ED50 (the source's name). A digest of the protocol:
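MT-4 cells infected with HIV-2 (ROD) at MOI 0.02 and incubated 4 days with a range of compound concentrations. Viable cells were counted by MTT. ED50 is the dose giving 50% inhibition of virus-induced cytopathogenicity, given as the mean of two separate experiments.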
In general terms: Damage to the host cells serves as the signal in cytopathic effect assays.

Converted amounts (≈) assume the structure as drawn. A value given as a limit tells only on which side of the number the result lay.

This is an account of results in ChEMBL document CHEMBL1125724, “Potential anti-AIDS agents. Synthesis and antiviral activity of naphthalenesulfonic acid derivatives against HIV-1 and HIV-2” (1991).

Broadly, the inhibition is the share of the control response that was lost under treatment. Lower therefore signals a weak effect. For orientation: Inhibition means the share of the control response that was lost under treatment.

As for `Cc1ccc(C(=O)Nc2ccc(S(=O)(=O)O)c3cc(S(=O)(=O)O)cc(S(=O)(=O)O)c23)cc1NC(=O)c1cccc(NC(=O)Nc2cccc(C(=O)Nc3cc(C(=O)Nc4ccc(S(=O)(=O)O)c5cc(S(=O)(=O)O)cc(S(=O)(=O)O)c45)ccc3C)c2)c1`, the inhibition worked out at 18% in assay [1], 92% in assay [2] and 22% in assay [4]. Also, the ID50 in [3] is 42 µg/mL (≈ 32.4 µM).

With `O=S(=O)([O-])c1cc(O)c2c(NS(=O)(=O)c3ccc(-c4ccc(S(=O)(=O)Nc5cc(S(=O)(=O)[O-])cc6cc(S(=O)(=O)[O-])cc(O)c56)cc4)cc3)cc(S(=O)(=O)[O-])cc2c1.[Na+].[Na+].[Na+].[Na+]`, the inhibition was 0% in [5], 30% in assay [12], 100% in [17] and 100% in assay [22]. The values for the EC50 in the assay with MT4 [6] and in the assay with MT4 [24] were 7.8 µg/mL and 37 µg/mL, respectively. In addition, the Inhibition in the assay with MT4 [7] is on record as 6%; in the assay with MT4 [11], 20%; in the assay on MT4 [14] it was 100%; in the assay with MT4 [15], 15%; in the assay with MT4 [18], 7%; in the assay on MT4 [19], 100%. For the same compound, the Inhibition in the assay with MT4 [20] is on record as 5%; in the assay on MT4 [21] it was 100%. The ID50 in assay [8] came to 190 µg/mL. Besides, the CC50 with MT4 [9] was > 100 µg/mL. Also, the Cell viability in the assay with MT4 [10], in the assay on MT4 [13], in the assay with MT4 [16] and in the assay on MT4 [23] was 0 throughout. The inhibition at 98 µM in the assay on MOLT-4 (Homo sapiens) was found to be 100%.
